Data as given in PubChem BioAssay AID2052 (NMMLSC, 2009).
Out of some 330,000 compounds screened, about 220 (0.067%) were called active.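 How the source made its calls: active means response, share of CD8 T cells binding vesicles, and their 90th percentile fluorescence all below set limits (cut at about 80% in these data, passing the limit was not always enough); inactive means the rest, inconclusive results apart.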 The entries come from a sample that favours actives as a whole.

assay: murine CD8 T cell vesicle adhesion modulation – mouse 2C CD8+ T cells, flow cytometry, primary screen (AID 2052); conditions: 2C CD8+ T cell-vesicle binding, at 7 µM, stronger effect = lower value; double positive events: measured here: CD8+ vesicle-bound cell fraction;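 on double positive events: binding gate set so that unloaded-vesicle control wells show 10% double positive cells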;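 on response (vesicle binding): values below 100% mean blocked vesicle binding to the CD8+ T cells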
Procedure, shortened: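 material = purified 2C TCR transgenic mouse naive CD8+ T cells | controls = Unloaded micro-vesicles (low), QL9 vesicles with 0.7% DMSO (high) | detection = cytometric PE anti-B7-1 and Alexa647 anti-CD8 signals after 1% paraformaldehyde fixation | incubation = binding step 1.5 h, 37 °C, antibody labelling 20 min, ice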

| SMILES | double positive events | response (vesicle binding) |
| --- | --- | --- |
| CCOc1cc(C2C(C(=O)OC(C)C)=C(C)NC3=C2C(=O)CCC3)cc([N+](=O)[O-])c1O (centres undefined) | 47.9% | 162% (inactive) |
| C1=C(N2CCOCC2)/C(=C/c2nc3ccccc3[nH]2)CC1 | 33.6% | 242% (inactive) |
| CCCCCCCC(=O)OC(CN1CCCCCC1)CN1CCCC1=O (centres undefined) | 16.5% | 372% (inactive) |
| COC/C=C/C1=CC2=CC(=O)C(C)(OC(=O)CCC(=O)OC)C(=O)C2=CO1 (centres undefined) | 30.4% | 292% (inactive) |
| Cc1nc([N+](=O)[O-])c(NCCCO)n1Cc1ccccc1 | 19.6% | 72.9% (inactive) |
| CCc1nc2ccccc2c(C(=O)OC2CCCCC2=O)c1C (centres undefined) | 48.4% | 288% (inactive) |
| CSc1ccccc1C(=O)OCC(=O)N1CCN(C(C)=O)CC1 | 34.9% | 823% (inactive) |
| CC(=O)c1cccc(NC(=O)CN2C(=O)c3cccnc3Oc3ccc(Cl)cc32)c1 | 54.8% | 668% (inactive) |
| O=C(COC(=O)Cc1c[nH]c2ccccc12)NCCc1ccccc1 | 19.5% | 241% (inactive) |
| CCc1cccc2c3c([nH]c12)C(CC)(CC(=O)O)OCC3 (centres undefined) | 14.8% | 487% (inactive) |
| CCC(CC)C(=O)Nc1cc(C(=O)OC)cc(C(=O)OC)c1 | 23.6% | 410% (inactive) |
| O=C1C=C(c2cccc(Br)c2)C[C@@H](c2ccc(F)cc2)C1 | 26% | 405% (inactive) |
| CCOc1ccc(NC(=O)CC2C(=O)N(c3ccccc3)C(=O)N2CCOC)cc1 (centres undefined) | 22.1% | 526% (inactive) |
| CC(C)c1ccc(N(C(=O)c2ccco2)C(C(=O)NC2CCCC2)c2cccnc2)cc1 (centres undefined) | 19.1% | 176% (inactive) |
| OCC(CO)(CO)NCc1ccc(-c2ccccc2)cc1 | 35.7% | 0% (inactive) |
| COc1ccccc1C(=O)Nc1ccnn1C1CCN(C(=O)C(C)(C)C)CC1 | 51.4% | 266% (inactive) |
| COc1ccc(/C=C2\N=C3CCCN3C2=O)cc1 | 16.6% | 231% (inactive) |
| CCCCCN(C(=O)NC(=O)Nc1cccc(C)c1C)S(C)(=O)=O | 28.6% | 413% (inactive) |
| O=C(COC(=O)CC1CC2CCC1C2)NC(=O)NC1CCCC1 (centres undefined) | 20.7% | 248% (inactive) |
| NC(=O)C[C@@H]1NC(=O)CNC(=O)c2cc([N+](=O)[O-])cc(I)c2NCCC(C(N)=O)NC1=O (some centres undefined) | 24.2% | 474% (inactive) |
| Cc1ccc(CNC(=O)COC(=O)C2CCC2)cc1 | 37.4% | 742% (inactive) |
| CCCn1nnnc1NCc1ccc(OC)cc1 | 56.3% | 308% (inactive) |
| CC(Oc1ccccc1)C(=O)Nc1c2c(nn1-c1ccccc1)CS(=O)C2 (centres undefined) | 7.9% | 237% (inactive) |
| CCN1CCN(C(=O)c2cc3cc4ccc(OC)cc4nc3s2)CC1 | 24.6% | 601% (inactive) |
| COC(=O)NNC(=O)C1CCC(C)CC1 (centres undefined) | 13.1% | 199% (inactive) |
| CC(C)(C)c1cc(P(=O)(c2ccccc2)c2ccccc2)ccc1O | 28.1% | 82.3% (inactive) |

| SMILES | double positive events | response (vesicle binding) |
| --- | --- | --- |
| CCc1cc(CNC(=O)CC2C(=O)NCCN2Cc2ccccc2C(F)(F)F)on1 (centres undefined) | 21.1% | 297% (inactive) |
| O=C(CC1Oc2ccccc2NC1=O)NCCCN1CCN(Cc2ccccc2)CC1 (centres undefined) | 40.4% | 363% (inactive) |
| O=C(NCc1cccnc1)c1ccccc1NC(=O)c1c(F)cccc1F | 21.9% | 104% (inactive) |
| CCn1cc(C(=O)N2CC=C(c3ccccc3)CC2)c(=O)c2ccc(C)nc21 | 1.9% | 79.1% (inactive) |
| CC1(C)CC(=O)C=C(N2CCOCC2)C1 | 19.8% | 266% (inactive) |
| Cc1cc(Cl)ccc1C(=O)C1CCCN(C(=O)CCN2CCCO2)C1 (centres undefined) | 23.8% | 257% (inactive) |
| CC(=O)Nc1ccc(NC(=O)CSC2=NS(=O)(=O)c3ccccc3N2)cc1 | 46.2% | 285% (inactive) |
| CC(=O)c1cc(-c2ccccc2)n(CCC(=O)NC2CCCCCC2)c1C | 47.9% | 183% (inactive) |
| O=C(O)c1ccccc1-c1ccccc1C(=O)NCCc1ccccc1 | 29.9% | 437% (inactive) |
| CN(C)/C=C(/C(=O)c1ccc(Cl)cc1)S(=O)(=O)c1ccccc1 | 37.1% | 209% (inactive) |
| COCCN1C2=C(COC(C)(C)C2)C(=S)NC1c1ccccc1 (centres undefined) | 26.4% | 676% (inactive) |
| O=C(NC1CCCC1)C(c1c(F)cccc1Cl)N(C(=O)c1csnn1)C1CC1 (centres undefined) | 17.4% | 421% (inactive) |
| CN(C)C(CNC(=O)c1ccc(OCc2cn3ccccc3n2)cc1)c1ccco1 (centres undefined) | 23.9% | 416% (inactive) |
| Cc1cc(C(=O)N2CCN(c3ccccn3)CC2)c(C)o1 | 21% | 214% (inactive) |
| COc1ccc(/C=C(/NC(=O)c2ccccc2)C(=O)Nc2cccc(C(=O)O)c2)cc1 | 39.2% | 259% (inactive) |
| O=C(c1ccco1)N1CCN(CCOc2ccccc2)CC1 | 23.1% | 301% (inactive) |
| Cc1cc(C)n(C(=O)c2ccc(C)c(S(=O)(=O)N3CCOCC3)c2)n1 | 54% | 212% (inactive) |
| O=C(COC(=O)c1ccc(NS(=O)(=O)c2cccs2)cc1O)Nc1ccc(F)cc1 | 18.7% | 74.7% (inactive) |
| CCc1ccc(NC(=O)C(=O)N/N=C(\C)CC(=O)NCCOC)cc1 | 23.6% | 154% (inactive) |
| CS(=O)(=O)N1CCc2cc(C(=O)Nc3ccccc3Br)ccc21 | 35.6% | 198% (inactive) |
| Cn1nc(C(F)(F)F)c2cc(NC(=O)OCC(C)(C)C)sc21 | 43.1% | 197% (inactive) |
| O=C(NCc1ccc2c(c1)OCO2)c1cc2c(s1)CS(=O)(=O)C2 | 37.5% | 576% (inactive) |
| COc1cc(N)c(Cl)cc1C(=O)OCC(=O)c1ccc2c(c1)NC(=O)CO2 | 29.1% | 484% (inactive) |
| CC1(C)CC(CNCCC(c2ccc(F)cc2)c2ccco2)CCO1 (centres undefined) | 39.3% | 172% (inactive) |
| COc1ccc(OC)c(C(c2nnnn2C(C)(C)C)N2CCc3ccccc3C2)c1 (centres undefined) | 55.6% | 342% (inactive) |
| CCCCn1c(N)c(N2CCOCC2)c(=O)n(CC(=O)NCCc2ccccc2)c1=O | 52.1% | 370% (inactive) |
